Results: ChEMBL document CHEMBL1667806, “Synthesis and evaluation of anti-tubercular activity of new dithiocarbamate sugar derivatives” (2011)
Converted amounts (≈) assume the structure as drawn.

Legend:
[1] = tested on: Mycobacterium tuberculosis; assay: Antimycobacterial activity against Mycobacterium tuberculosis H37Rv; type: functional
Staphylococcus aureus [2] = assay: Antimicrobial activity against Staphylococcus aureus; type: functional
Mycobacterium avium = assay: microbe, parasite or virus in culture; type: functional, Mycobacterium avium subsp. avium ATCC 25291; conditions: ATCC 2529
Staphylococcus aureus [3] = assay: microbe, parasite or virus in culture; type: functional; conditions: 873
[4] = microbe, parasite or virus in culture; type: functional, Mycobacterium bovis BCG str. Tokyo 172; conditions: Mycobacterium tuberculosis variant bovis BCG
Escherichia coli [5] = assay: Antimicrobial activity against Escherichia coli DH5alpha; type: functional; conditions: DH5[alpha]
[6] = microbe, parasite or virus in culture; type: functional, Mycobacterium avium subsp. hominissuis; conditions: Mycobacterium avium, 104
[7] = tested on: Mycobacterium tuberculosis; assay: Antimycobacterial activity against drug-sensitive Mycobacterium tuberculosis isolate 20; type: functional
Summary of the method: (§1)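 MIC by broth dilution in Middlebrook 7H9 broth supplemented with albumin, dextrose and catalase.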

Enterococcus faecalis [8] = assay: Antimicrobial activity against AGs-resistant Enterococcus faecalis ATCC 19433; type: functional
Staphylococcus aureus [9] = assay: Antimicrobial activity against methicillin-resistant Staphylococcus aureus MF490; type: functional
[10] = tested on: Mycobacterium tuberculosis; assay: Antimycobacterial activity against drug-sensitive Mycobacterium tuberculosis isolate 7; type: functional; summary of the method: as §1
[11] = tested on: Mycobacterium tuberculosis; assay: Antimycobacterial activity against drug-sensitive Mycobacterium tuberculosis isolate 3; type: functional; summary of the method: as §1
Pseudomonas aeruginosa = assay: Antibacterial activity against drug-sensitive Pseudomonas aeruginosa PAO1; type: functional
[12] = tested on: Mycobacterium tuberculosis; assay: Antimycobacterial activity against drug-sensitive Mycobacterium tuberculosis isolate 16; type: functional; summary of the method: as §1
Escherichia coli [13] = assay: Antimicrobial activity against drug-sensitive Escherichia coli JM109; type: functional
Klebsiella pneumoniae = assay: Antibacterial activity against […] Klebsiella pneumoniae ATCC BAA-1705; type: functional
Staphylococcus aureus [14] = assay: Antimicrobial activity against drug-sensitive Staphylococcus aureus RN4220; type: functional
[15] = tested on: Mycobacterium tuberculosis; assay: Antimycobacterial activity against drug-sensitive Mycobacterium tuberculosis isolate 12; type: functional; summary of the method: as §1
[16] = tested on: Mycobacterium tuberculosis; assay: Antimycobacterial activity against drug-sensitive Mycobacterium tuberculosis isolate 9; type: functional; summary of the method: as §1
[17] = tested on: Mycobacterium tuberculosis; assay: Antimycobacterial activity against drug-sensitive Mycobacterium tuberculosis isolate 1; type: functional
[18] = tested on: Mycobacterium tuberculosis; assay: Antimycobacterial activity against drug-sensitive Mycobacterium tuberculosis isolate 8; type: functional; summary of the method: as §1
[19] = tested on: Mycobacterium tuberculosis; assay: Antimycobacterial activity against drug-sensitive Mycobacterium tuberculosis isolate 15; type: functional; summary of the method: as §1
[20] = tested on: Mycobacterium tuberculosis; assay: Antimycobacterial activity against drug-sensitive Mycobacterium tuberculosis isolate 5; type: functional; summary of the method: as §1
[21] = tested on: Mycobacterium tuberculosis; assay: Antimycobacterial activity against drug-sensitive Mycobacterium tuberculosis isolate 18; type: functional; summary of the method: as §1
[22] = tested on: Mycobacterium tuberculosis; assay: Antimycobacterial activity against drug-sensitive Mycobacterium tuberculosis isolate 4; type: functional; summary of the method: as §1
[23] = tested on: Mycobacterium tuberculosis; assay: Antimycobacterial activity against drug-sensitive Mycobacterium tuberculosis isolate 14; type: functional; summary of the method: as §1
[24] = tested on: Mycobacterium tuberculosis; assay: Antimycobacterial activity against drug-sensitive Mycobacterium tuberculosis isolate 19; type: functional; summary of the method: as §1
[25] = tested on: Mycobacterium tuberculosis; assay: Antimycobacterial activity against drug-sensitive Mycobacterium tuberculosis isolate 11; type: functional; summary of the method: as §1
[26] = tested on: Mycobacterium tuberculosis; assay: Antimycobacterial activity against drug-sensitive Mycobacterium tuberculosis isolate 10; type: functional; summary of the method: as §1
Staphylococcus aureus [27] = assay: Antimicrobial activity against drug-sensitive Staphylococcus aureus 209PJC-1; type: functional
[28] = tested on: Mycobacterium tuberculosis; assay: Antimycobacterial activity against drug-sensitive Mycobacterium tuberculosis isolate 2; type: functional; summary of the method: as §1
[29] = tested on: Mycobacterium tuberculosis; assay: Antimycobacterial activity against drug-sensitive Mycobacterium tuberculosis isolate 13; type: functional; summary of the method: as §1
[30] = tested on: Mycobacterium tuberculosis; assay: Antimycobacterial activity against drug-sensitive Mycobacterium tuberculosis isolate 6; type: functional; summary of the method: as §1
[31] = tested on: Mycobacterium tuberculosis; assay: Antimycobacterial activity against drug-sensitive Mycobacterium tuberculosis isolate 17; type: functional; summary of the method: as §1
Enterococcus faecalis [32] = assay: Antimicrobial activity against AGs-resistant Enterococcus faecalis ATCC 19434; type: functional
[33] = tested on: Mycolicibacterium smegmatis; assay: microbe, parasite or virus in culture; type: functional; conditions: JATA 64.01

CN(C)C(=S)S[C@@H]1O[C@H](CO)[C@@H](O)[C@H](O)[C@H]1NC(=O)C1CC1 gave an MIC [1] of 50 µg/mL (≈ 143 µM).

Compound CC[C@@H](CO)NCCN[C@@H](CC)CO [ETHAMBUTOL] has an MIC (Staphylococcus aureus [2]) of over 100 µg/mL, an MIC (Mycobacterium avium) of 1.6 µg/mL (≈ 7.83 µM) and an MIC (Staphylococcus aureus [3]) of over 100 µg/mL. The MIC [1] was 2.5 µg/mL (≈ 12.2 µM), the MIC [4] was 1.5 µg/mL (≈ 7.34 µM) and the MIC (Escherichia coli [5]) was over 100 µg/mL. It also gave an MIC [6] of 1.6 µg/mL (≈ 7.83 µM).

For CC(=O)N[C@@H]1[C@@H](O)[C@H](O)[C@@H](CO)O[C@H]1SC(=S)N1CCCC1, the MIC (Staphylococcus aureus [2]) was over 100 µg/mL, the MIC [7] was 12.5 µg/mL (≈ 35.7 µM) and the MIC (Enterococcus faecalis [8]) was over 128 µg/mL. It also gave an MIC (Staphylococcus aureus [9]) of over 128 µg/mL, an MIC [10] of 12.5 µg/mL (≈ 35.7 µM) and an MIC [11] of 6.25 µg/mL (≈ 17.8 µM). For the same compound, the MIC (Pseudomonas aeruginosa) was over 128 µg/mL, the MIC [12] was 6.25 µg/mL (≈ 17.8 µM) and the MIC (Escherichia coli [13]) was over 128 µg/mL. The MIC (Klebsiella pneumoniae) was over 128 µg/mL, the MIC (Staphylococcus aureus [14]) was over 128 µg/mL and the MIC [15] was 6.25 µg/mL (≈ 17.8 µM). It also gave an MIC [16] of 6.25 µg/mL (≈ 17.8 µM), an MIC [17] of 6.25 µg/mL (≈ 17.8 µM) and an MIC [18] of 12.5 µg/mL (≈ 35.7 µM). The MIC (Mycobacterium avium) was 50 µg/mL (≈ 143 µM), the MIC [19] was 6.25 µg/mL (≈ 17.8 µM) and the MIC (Staphylococcus aureus [3]) was over 100 µg/mL. For the same compound, the MIC [20] was 6.25 µg/mL (≈ 17.8 µM), the MIC [21] was 6.25 µg/mL (≈ 17.8 µM) and the MIC [1] was 6.25 µg/mL (≈ 17.8 µM). For the same compound, the MIC [22] was 6.25 µg/mL (≈ 17.8 µM), the MIC [23] was 6.25 µg/mL (≈ 17.8 µM) and the MIC [4] was 12.5 µg/mL (≈ 35.7 µM). It also gave an MIC [24] of 6.25 µg/mL (≈ 17.8 µM), an MIC [25] of 6.25 µg/mL (≈ 17.8 µM) and an MIC [26] of 6.25 µg/mL (≈ 17.8 µM). It also gave an MIC (Staphylococcus aureus [27]) of over 128 µg/mL, an MIC [28] of 6.25 µg/mL (≈ 17.8 µM) and an MIC [29] of 12.5 µg/mL (≈ 35.7 µM). For the same compound, the MIC [30] was 6.25 µg/mL (≈ 17.8 µM), the MIC [31] was 6.25 µg/mL (≈ 17.8 µM) and the MIC (Enterococcus faecalis [32]) was over 128 µg/mL. For the same compound, the MIC (Escherichia coli [5]) was over 100 µg/mL and the MIC [6] was 100 µg/mL (≈ 285 µM).

CC(=O)N[C@@H]1[C@@H](O)[C@H](O)[C@@H](CO)O[C@H]1O [N-ACETYLGLUCOSAMINE] showed an MIC (Staphylococcus aureus [2]) of over 100 µg/mL, an MIC (Mycobacterium avium) of over 100 µg/mL and an MIC (Staphylococcus aureus [3]) of over 100 µg/mL. The MIC [1] was over 100 µg/mL, the MIC [4] was over 100 µg/mL and the MIC (Escherichia coli [5]) was over 100 µg/mL. The MIC [6] was over 100 µg/mL.

In the case of CCN(CC)C(=S)[S-].[Na+] [DITIOCARB SODIUM], the MIC [33] is reported as over 100 µg/mL, the MIC [1] is reported as 3.13 µg/mL and the MIC [4] is reported as 3.13 µg/mL.

In the case of NCC[C@H](O)C(=O)N[C@@H]1C[C@H](N)[C@@H](O[C@H]2O[C@H](CN)[C@@H](O)[C@H](O)[C@H]2O)[C@H](O)[C@H]1O[C@H]1O[C@H](CO)[C@@H](O)[C@H](N)[C@H]1O [AMIKACIN], the MIC (Enterococcus faecalis [8]) is reported as over 128 µg/mL, the MIC (Staphylococcus aureus [9]) is reported as over 128 µg/mL and the MIC (Pseudomonas aeruginosa) is reported as 2 µg/mL (≈ 3.42 µM). For the same compound, the MIC (Escherichia coli [13]) was 0.5 µg/mL (≈ 0.854 µM), the MIC (Klebsiella pneumoniae) was 32 µg/mL (≈ 54.6 µM) and the MIC (Staphylococcus aureus [14]) was 4 µg/mL (≈ 6.83 µM). It also gave an MIC (Staphylococcus aureus [27]) of 0.5 µg/mL (≈ 0.854 µM) and an MIC (Enterococcus faecalis [32]) of 32 µg/mL (≈ 54.6 µM).

CN(C)C(=S)[S-].[Na+] [SODIUM DIMETHYLCARBAMODITHIOATE] showed an MIC (Staphylococcus aureus [2]) of over 100 µg/mL, an MIC [33] of over 100 µg/mL and an MIC (Mycobacterium avium) of over 100 µg/mL. The MIC (Staphylococcus aureus [3]) was over 100 µg/mL, the MIC [1] was 1.56 µg/mL and the MIC [4] was 1.56 µg/mL. For the same compound, the MIC (Escherichia coli [5]) was over 100 µg/mL and the MIC [6] was over 100 µg/mL.

In the case of CCCCCCCCCCCCCCCCCC(=O)N[C@@H]1[C@@H](O)[C@H](O)[C@@H](CO)O[C@H]1SC(=S)N(C)C, the MIC [1] is reported as 100 µg/mL (≈ 182 µM).

With CN(C)C(=S)S[C@@H]1O[C@H](CO)[C@@H](O)[C@H](O)[C@H]1NC(=O)c1ccccc1 the MIC [1] was 100 µg/mL (≈ 259 µM).

Compound CC1(C)S[C@@H]2[C@H](NC(=O)Cc3ccccc3)C(=O)N2[C@H]1C(=O)O [PENICILLIN G] has an MIC (Staphylococcus aureus [2]) of 31.3 µg/mL (≈ 93.6 µM), an MIC (Staphylococcus aureus [3]) of over 500 µg/mL and an MIC [1] of 500 µg/mL (≈ 1500 µM). It also gave an MIC [4] of 500 µg/mL (≈ 1500 µM) and an MIC (Escherichia coli [5]) of 25 µg/mL (≈ 74.8 µM).

In the case of NNC(=O)c1ccncc1 [ISONIAZID], the MIC (Staphylococcus aureus [2]) is reported as over 100 µg/mL, the MIC (Mycobacterium avium) is reported as 3.13 µg/mL (≈ 22.8 µM) and the MIC (Staphylococcus aureus [3]) is reported as over 100 µg/mL. It also gave an MIC [1] of 0.04 µg/mL (≈ 0.292 µM), an MIC [4] of 0.04 µg/mL (≈ 0.292 µM) and an MIC (Escherichia coli [5]) of over 100 µg/mL. For the same compound, the MIC [6] was 1.56 µg/mL (≈ 11.4 µM).
